Shown are actives, neighbours in structure and some others; about 2.8% of the full set was active somewhere.
SIRT5 inh: blocks human SIRT5 desuccinylation of peptide; Purified SirT5, succinyl-peptide AMC, trypsin-coupled fluorescence; 330,000 compounds, 1.1% hits; inhibition, % at 15 µM; Q9NXA8; in the data active = inhibition above about 15%
Target sequence (Q9NXA8 whole entry, looked up): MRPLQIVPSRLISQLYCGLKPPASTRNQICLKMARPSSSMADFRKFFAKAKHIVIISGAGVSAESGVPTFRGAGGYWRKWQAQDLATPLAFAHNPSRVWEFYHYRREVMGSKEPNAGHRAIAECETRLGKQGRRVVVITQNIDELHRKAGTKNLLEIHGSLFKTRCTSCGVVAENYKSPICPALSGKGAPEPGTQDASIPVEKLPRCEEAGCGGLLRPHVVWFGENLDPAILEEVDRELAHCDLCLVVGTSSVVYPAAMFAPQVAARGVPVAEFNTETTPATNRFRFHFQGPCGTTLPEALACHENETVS
DENV2 CPE rescue: protects cells from dengue virus 2 cytopathic effect; CPE inhibition, % at 9.99 µM; 350,000 compounds, 1.7% hits; AID 651640; DENV2-infected cells, cytopathic effect rescue, plate reader; in the data active = CPE inhibition above about 20%, passing the limit was not always enough; tested in BHK-21 cells;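 also: 0% = median of neutral control wells and 100% = median of positive control wells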
E-sel inducer: induces E-selectin expression in human endothelial cells | HUVEC E-selectin immunofluorescence imaging; normalized: neutral wells 0, TNF-alpha wells 100 | activation, % at 7.58 µM | 260,000 compounds, 0.37% hits;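 active = mean E-selectin-positive cell signal at least 10% of the positive control, reached in at least 60% of replicates, without over 20% cell loss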
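Test system – human umbilical vein endothelial cells (HUVEC), E-selectin induction · Input – 3,000 HUVEC seeded per well · Buffer or medium – EGM-2, gelatin · Compound dosing – single-point compound dose · Detection – immunofluorescence imaging · Measure – percent E-selectin-positive cells · Controls – TNF-alpha high, DMSO low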
* marks the source's active call; other numbers are inactive results; ? = inconclusive; . = not tested or not shown.

SMILES | SIRT5 inh | DENV2 CPE rescue | E-sel inducer
Cc1ccc(S(=O)(=O)Nc2ccc3c(c2)C(=O)N([C@H](C)CO)C[C@@H](C)[C@@H](CN(C)S(=O)(=O)c2ccc(Cl)cc2)OCCCC[C@H](C)O3)cc1 | . | -6 | 0
COc1ccc2c3c([nH]c2c1)[C@H](CO)N(C(=O)C1CCC1)CC31CCN(Cc2nccs2)CC1 | 12 | 41* | 0
COCC#Cc1cnc2c(c1)C(=O)N([C@@H](C)CO)C[C@@H](C)[C@H](CN(C)C(=O)C1CCC1)O2 | 2 | -6 | 1
COc1ccc(CCN(C)C(=O)CSc2nc3ccccc3c(=O)n2CC2CCCO2)cc1OC (stereo not drawn) | -4 | 21* | 0
COc1ccc(NC(=O)N2CCCCN3[C@@H](CO)[C@H](c4ccc(-c5ccccc5C)cc4)[C@@H]3C2)cc1 | . | . | -1
O=C(C[C@H]1CC[C@H]2[C@@H](COC[C@@H](O)CN2C(=O)c2ccccc2)O1)Nc1ccccc1 | -1 | 8 | 0
Cc1noc(C)c1S(=O)(=O)Nc1cccc2c1O[C@H](CN(C)Cc1ccc(C(=O)Nc3ccccc3N)cc1)[C@H](C)CN([C@@H](C)CO)C2=O | 6 | ? | 1
COC(=O)C1=C(C)N(Cc2ccc(Cl)cc2)C(=S)NC1c1ccc(Br)cc1 (stereo not drawn) | -4 | 25* | 1
COc1c2c(cc3oc(C)cc(=O)c13)OC(C(C)(C)OC1OC(CO)C(O)C(O)C1O)C2 (stereo not drawn) | -2 | ? | 0
C[C@@H]1CN([C@@H](C)CO)C(=O)Cc2cc(NC(=O)Nc3ccc(F)cc3)ccc2O[C@H]1CN(C)C(=O)Nc1ccc(C(F)(F)F)cc1 | . | -6 | 52*
C[C@H](CO)N1C[C@H](C)[C@H](CN(C)CC2CCCCC2)Oc2c(NC(=O)Nc3ccc4c(c3)OCO4)cccc2C1=O | -3 | 6 | 0
COc1cccc(S(=O)(=O)N2CCCCN3[C@H](CO)[C@H](c4ccc(C#CC(C)C)cc4)[C@@H]3C2)c1 | 1 | -3 | 0
COc1ccc(S(=O)(=O)Nc2ccc3c(c2)C(=O)N([C@H](C)CO)C[C@@H](C)[C@H](CN(C)Cc2ccc(C(F)(F)F)cc2)OCCCC[C@H](C)O3)cc1 | 15* | . | 0
COc1ccc(S(=O)(=O)Nc2ccc3c(c2)C(=O)N([C@H](C)CO)C[C@@H](C)[C@H](CN(C)S(=O)(=O)c2ccc(Cl)cc2)OCCCC[C@H](C)O3)cc1 | 20* | 3 | 0
CCOC(=O)c1c(-c2ccc(OC)cc2)csc1NC(=O)CCN1CCOCC1 | -4 | -3 | 1
COCCOC(=O)c1c(C)oc2ccc(NS(=O)(=O)c3ccccc3)cc12 | 1 | . | .
O=C(c1ccc(F)cc1)N1CC(=O)N2[C@H](CO)[C@@H](c3ccc(C#CC4CCCC4)cc3)[C@@H]2C1 | -3 | ? | -1
CC(=O)N(C)C[C@H]1[C@@H](c2ccc(-c3cccc(C#N)c3)cc2)[C@@H](CO)N1C(C)=O | -4 | 6 | 0
COc1c2c(cc3oc(CO[C@@H]4O[C@H](CO)[C@@H](O)[C@H](O)[C@H]4O)cc(=O)c13)O[C@H](C(C)(C)O)C2 | -3 | 24* | 0
O=S(=O)(c1ccccc1F)N1CCCCN2[C@H](CO)[C@@H](c3ccc(-c4ccccc4)cc3)[C@@H]2C1 | 12 | -8 | .
COc1ccccc1C=Cc1ccnc2ccccc12 | -3 | -1 | 2
O=C(O)c1ccc(CN(Cc2ccccc2)S(=O)(=O)c2ccc(Cl)cc2)cc1 | 1 | -1 | .
COc1ccc(NC(=O)N(C)C[C@@H]2Oc3ccc(NC(=O)Nc4ccc(F)cc4)cc3CC(=O)N([C@@H](C)CO)C[C@@H]2C)cc1 | 0 | 50* | 0
COc1ccc(CN(CCNC(=O)CCCCC(=O)NCCN(Cc2ccc(OC)cc2)C(C)C)C(C)C)cc1 | -2 | 30* | .
CS(=O)(=O)c1ccccc1-c1csc(N2CCC(C(N)=O)CC2)n1 | 3 | . | 41*
SMILES | SIRT5 inh | DENV2 CPE rescue | E-sel inducer
O=C(O)C[C@H]1C[C@H]2c3cc(NC(=O)Nc4ccc(F)cc4)ccc3O[C@H]2[C@H](CO)O1 | -2 | 2 | -1
CCn1c(SCc2cccc(F)c2)nnc1-c1cccnc1 | -7 | -1 | .
COc1ccccc1C#Cc1ccc2c(c1)[C@@H]1[C@@H](CCN1C(=O)Cc1ccccc1)[C@H](CO)N2 | 8 | 42* | -1
O=S(=O)(NCC[C@@H]1CC[C@H](NS(=O)(=O)c2ccccc2Cl)[C@H](CO)O1)c1ccc(Cl)cc1 | 1 | ? | -1
COc1cc(Nc2ccn3nc(-c4ccccc4Cl)cc3n2)cc(OC)c1OC | 6 | 30* | 1
Cc1noc(C)c1NC(=O)Nc1ccc2c(c1)C(=O)N([C@H](C)CO)C[C@@H](C)[C@H](CN(C)Cc1ccc(C(F)(F)F)cc1)OCCCC[C@H](C)O2 | 7 | 9 | 0
O=C(C[C@H]1CC[C@H](NC(=O)C2CCC2)[C@H](CO)O1)NCc1ccccc1Cl | 25* | 0 | 0

Screens deposited in PubChem BioAssay by Broad Institute.
